# Measured values published in ChEMBL document CHEMBL1137343, “4-arylazo-3,5-diamino-1H-pyrazole CDK inhibitors: SAR study, crystal structure in complex with CDK2, selectivity, and cellular effects” (J Med Chem, 2006).
# Activity calls are given as the source filed them. No cut-off for these calls is given here.
# Legend:
# [1] = target: Tyrosine-protein kinase ABL1 (Homo sapiens) (UniProt P00519); experiment: Activity of c-ABL at 10 uM
# Outline: (§1)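 Radiometric kinase assay at 10 µM inhibitor, run in duplicate. c-Abl, CHK1, GSK3β, p70S6K, PKA and PKBα were run in 8 mM MOPS pH 7.0 with 0.2 mM EDTA. MAPK1 and SAPK2α were run in 25 mM Tris pH 7.5 with 0.02 mM EGTA. CK2 was run in 20 mM HEPES pH 7.6, 0.15 M NaCl, 0.1 mM EDTA, 2 mM DTT and 0.1% Triton X-100. All had 10 mM Mg-acetate, 10 µM ATP, [γ-33P]ATP and a peptide substrate; 40 min; H3PO4 stop; P30 filter; scintillation counting.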
# [2] = target: Serine/threonine-protein kinase Chk1 (Homo sapiens) (UniProt O14757); experiment: Activity of CHK1 at 10 uM; outline: as §1
# [3] = tested on: G-361; experiment: Viability of G361 cells at 100 uM; format: functional, Homo sapiens
# Outline: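 Cells grown in DMEM with 10% FCS and 4 mM glutamine at 37 °C, plated in 96-well format, preincubated 12 h, then exposed 72 h. Live cells measured by Calcein AM (1 h) fluorescence at 485/538 nm; % viable cells given at 100 µM compound.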
# [4] = target: Cyclin-dependent kinase 2/cyclin E (Homo sapiens, UniProt P24941); experiment: Inhibition of CDK2/Cyclin E in presence of 100 uM ATP; format: protein-complex assay
# [5] = target: Cyclin-dependent kinase 4/cyclin D1 (Homo sapiens, UniProt P11802); experiment: Inhibition of CDK4/Cyclin D1 in presence of 100 uM ATP; format: protein-complex assay
# [6] = target: Cyclin-dependent kinase 7/ cyclin H (Homo sapiens, UniProt P50613); experiment: Inhibition of CDK7/Cyclin H in presence of 100 uM ATP; format: protein-complex assay
# [7] = target: CDK9/cyclin T1 (Homo sapiens) (UniProt O60563+P50750); experiment: Activity of CDK9/Cyclin T1 at 10 uM; format: protein-complex assay
# [8] = tested on: HT-29; experiment: Inhibition of GAPDH mRNA synthesis in HT29 cells measured as number of copies per 10^6 cells by RT PCR at 50 uM after 6 hrs; format: functional, Homo sapiens
# Outline: (§2)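 HT-29 cells (5 × 10⁶) treated for 3, 6 or 12 h; total RNA extracted with TRI reagent, 3 µg reverse transcribed with random primers and M-MLV RT (42 °C, 60 min). Absolute transcript copies quantified by TaqMan real-time PCR, 50 cycles, against diluted gene-specific amplicon standards (30–1 000 000 copies); duplicate PCR per sample; values are means of four determinations ± SD.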
# [9] = tested on: HT-29; experiment: Inhibition of GAPDH mRNA synthesis in HT29 cells measured as number of copies per 10^6 cells by RT PCR at 50 uM after 12 hrs; format: functional, Homo sapiens; outline: as §2
# [10] = tested on: HT-29; experiment: Inhibition of CEA mRNA synthesis in HT29 cells measured as number of copies per 10^6 cells by RT PCR at 50 uM after 3 hrs; format: functional, Homo sapiens
# Outline: (§3)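 HT-29 cells were treated 3, 6 or 12 h; total RNA extracted with TRI reagent. 3 µg RNA reverse-transcribed with random primers and M-MLV RT at 42 °C for 60 min. CEA transcripts quantified by TaqMan real-time PCR: 50 cycles of 95 °C 15 s and 65 °C 15 s. Absolute copies came from amplicon standards of 30 to 10^6 copies, expressed per 10^6 cells. Samples run in duplicate PCR; values average of four determinations ± SD.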
# [11] = tested on: HT-29; experiment: Inhibition of CEA mRNA synthesis in HT29 cells measured as number of copies per 10^6 cells by RT PCR at 50 uM after 12 hrs; format: functional, Homo sapiens; outline: as §3
# [12] = tested on: HT-29; experiment: Inhibition of EpCAM mRNA synthesis in HT29 cells measured as number of copies per 10^6 cells by RT PCR at 50 uM after 3 hrs; format: functional, Homo sapiens; outline: as §2
# [13] = tested on: HT-29; experiment: Inhibition of EpCAM mRNA synthesis in HT29 cells measured as number of copies per 10^6 cells by RT PCR at 50 uM after 6 hrs; format: functional, Homo sapiens; outline: as §2
# [14] = tested on: HT-29; experiment: Cell cycle arrest in HT29 cells by accumulation at G0/G1 phase at 50 uM after 12 hrs; format: functional, Homo sapiens
# Outline: (§4)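 Subconfluent, asynchronous HT-29 cells were treated 3, 6 or 12 h, then pulsed with 10 µM BrdU for 30 min at 37 °C. Cells were fixed in ice-cold 70% ethanol, DNA denatured in 2 M HCl and neutralised with borate. Staining used FITC anti-BrdU, then propidium iodide (0.1 mg/mL) with RNase A. Analysis by flow cytometry with 488 nm laser.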
# [15] = tested on: HT-29; experiment: Cell cycle arrest in HT29 cells by accumulation at G2/M phase at 50 uM after 12 hrs; format: functional, Homo sapiens; outline: as §4
# [16] = tested on: MCF7; experiment: Decrease in pRb phosphorylation in MCF7 cells after 24 hrs at 50 uM; format: functional, cell-based; conditions: Homo sapiens
# Outline: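 MCF7 cells were treated 24 h, lysed in Laemmli buffer and run on 10% SDS-PAGE. Proteins were blotted to nitrocellulose; loading checked with Ponceau-S; blocked with 5% milk in PBS-Tween. Specific antibodies applied overnight (pRb phosphosites Ser780, Ser807, Thr821; p53; p21WAF1), then peroxidase secondary at 1:2000 with ECL detection.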
# [17] = tested on: MCF7 (Homo sapiens); experiment: Reduction of RNA polymerase 2 CTD phosphorylation in MCF7 cells after 24 hrs
# Sequence of Cyclin-dependent kinase 7/ cyclin H (P51946 whole entry): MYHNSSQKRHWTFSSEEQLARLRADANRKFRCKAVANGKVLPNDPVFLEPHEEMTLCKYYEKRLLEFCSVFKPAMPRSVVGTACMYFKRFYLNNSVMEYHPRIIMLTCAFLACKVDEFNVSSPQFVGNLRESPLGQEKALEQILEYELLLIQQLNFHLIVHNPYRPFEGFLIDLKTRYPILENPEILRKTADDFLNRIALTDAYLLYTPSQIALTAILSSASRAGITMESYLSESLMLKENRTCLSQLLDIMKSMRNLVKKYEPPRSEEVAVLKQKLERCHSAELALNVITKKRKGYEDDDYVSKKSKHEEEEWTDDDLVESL
# Sequence of Cyclin-dependent kinase 7/ cyclin H (P50613 whole entry): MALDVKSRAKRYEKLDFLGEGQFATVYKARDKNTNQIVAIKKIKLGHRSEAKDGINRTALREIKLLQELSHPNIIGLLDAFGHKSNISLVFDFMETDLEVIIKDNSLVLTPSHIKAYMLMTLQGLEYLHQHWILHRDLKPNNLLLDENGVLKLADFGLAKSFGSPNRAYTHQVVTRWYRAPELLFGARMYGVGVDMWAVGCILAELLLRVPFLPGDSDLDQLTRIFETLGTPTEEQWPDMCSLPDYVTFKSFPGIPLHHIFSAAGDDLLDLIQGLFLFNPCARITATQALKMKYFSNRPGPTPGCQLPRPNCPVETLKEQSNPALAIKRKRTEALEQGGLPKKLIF
# Sequence of Tyrosine-protein kinase ABL1 (Homo sapiens) (P00519 whole entry): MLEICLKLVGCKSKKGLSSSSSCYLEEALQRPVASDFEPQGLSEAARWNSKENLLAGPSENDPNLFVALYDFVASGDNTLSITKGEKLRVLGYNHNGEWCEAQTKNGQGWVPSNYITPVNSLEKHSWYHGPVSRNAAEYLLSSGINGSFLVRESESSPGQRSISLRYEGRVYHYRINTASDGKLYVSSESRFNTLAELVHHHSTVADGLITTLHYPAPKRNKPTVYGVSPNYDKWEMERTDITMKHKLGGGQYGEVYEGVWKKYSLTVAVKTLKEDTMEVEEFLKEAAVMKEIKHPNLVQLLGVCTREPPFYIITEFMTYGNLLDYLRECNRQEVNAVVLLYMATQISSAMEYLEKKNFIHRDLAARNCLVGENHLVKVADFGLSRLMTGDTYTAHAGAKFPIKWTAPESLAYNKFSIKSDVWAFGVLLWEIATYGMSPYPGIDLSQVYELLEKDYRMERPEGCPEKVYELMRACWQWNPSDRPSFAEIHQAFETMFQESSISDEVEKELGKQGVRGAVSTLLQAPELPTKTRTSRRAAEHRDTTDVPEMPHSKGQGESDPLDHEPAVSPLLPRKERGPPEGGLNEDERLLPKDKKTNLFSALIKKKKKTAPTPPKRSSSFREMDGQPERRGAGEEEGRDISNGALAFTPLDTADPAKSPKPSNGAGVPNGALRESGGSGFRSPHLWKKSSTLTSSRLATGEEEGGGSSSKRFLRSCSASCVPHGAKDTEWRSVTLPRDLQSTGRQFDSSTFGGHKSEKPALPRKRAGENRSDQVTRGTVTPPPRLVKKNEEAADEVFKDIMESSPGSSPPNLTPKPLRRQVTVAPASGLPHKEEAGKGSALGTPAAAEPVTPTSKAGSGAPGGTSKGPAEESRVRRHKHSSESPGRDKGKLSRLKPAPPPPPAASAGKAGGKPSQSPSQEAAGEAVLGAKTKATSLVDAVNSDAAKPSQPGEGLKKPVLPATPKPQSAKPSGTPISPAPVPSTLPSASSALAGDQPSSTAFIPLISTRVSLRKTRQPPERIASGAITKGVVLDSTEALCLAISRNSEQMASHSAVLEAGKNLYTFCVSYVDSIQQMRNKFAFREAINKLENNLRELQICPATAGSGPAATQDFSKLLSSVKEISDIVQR
# Sequence of Cyclin-dependent kinase 4/cyclin D1 (P11802 whole entry): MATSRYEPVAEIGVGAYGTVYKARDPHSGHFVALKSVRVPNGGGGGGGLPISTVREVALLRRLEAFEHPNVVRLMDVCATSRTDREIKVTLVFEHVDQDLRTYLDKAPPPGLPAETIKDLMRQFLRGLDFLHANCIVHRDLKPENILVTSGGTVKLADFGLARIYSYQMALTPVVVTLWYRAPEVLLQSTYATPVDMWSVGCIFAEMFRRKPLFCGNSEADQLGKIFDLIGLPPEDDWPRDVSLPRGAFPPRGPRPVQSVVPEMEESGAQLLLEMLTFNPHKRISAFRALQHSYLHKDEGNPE
# Sequence of Cyclin-dependent kinase 4/cyclin D1 (P24385 whole entry, further chain): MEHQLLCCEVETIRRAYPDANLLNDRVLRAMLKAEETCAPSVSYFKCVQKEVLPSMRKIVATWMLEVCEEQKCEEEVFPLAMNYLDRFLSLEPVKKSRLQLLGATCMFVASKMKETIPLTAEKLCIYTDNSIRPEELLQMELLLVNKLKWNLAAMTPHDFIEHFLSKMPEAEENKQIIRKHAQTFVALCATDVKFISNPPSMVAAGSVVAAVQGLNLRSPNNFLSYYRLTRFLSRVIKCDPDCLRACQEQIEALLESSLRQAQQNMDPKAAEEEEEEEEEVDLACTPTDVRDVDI
# Sequence of Serine/threonine-protein kinase Chk1 (Homo sapiens) (O14757 whole entry): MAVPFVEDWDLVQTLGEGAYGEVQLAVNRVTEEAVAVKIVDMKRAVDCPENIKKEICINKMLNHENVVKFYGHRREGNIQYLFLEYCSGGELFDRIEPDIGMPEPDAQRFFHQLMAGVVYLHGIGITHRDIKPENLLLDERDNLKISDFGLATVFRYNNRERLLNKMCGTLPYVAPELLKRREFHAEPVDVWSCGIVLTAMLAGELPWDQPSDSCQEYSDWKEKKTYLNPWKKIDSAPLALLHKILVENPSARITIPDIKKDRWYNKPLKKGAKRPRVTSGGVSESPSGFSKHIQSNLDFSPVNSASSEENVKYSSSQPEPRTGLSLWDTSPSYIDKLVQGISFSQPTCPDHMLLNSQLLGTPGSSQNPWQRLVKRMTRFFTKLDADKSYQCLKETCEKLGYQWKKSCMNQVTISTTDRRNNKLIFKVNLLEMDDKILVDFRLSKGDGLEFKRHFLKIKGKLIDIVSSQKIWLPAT
smiles,measurement,setting,value
Nc1n[nH]c(N)c1/N=N/c1ccc(O)cc1,residual activity,[1],84%
same,residual activity,[2],89%
same,Activity,[3],8.3%
same,IC50,[4],20 µM
same,IC50,[5],13.5 µM
same,IC50,[6],26 µM
same,residual activity,[7],6.9%
same,Activity,[8],3785908
same,Activity,[9],1811960
same,Activity,[10],27900
same,Activity,[11],12005
same,Activity,[12],6047138
same,Activity,[13],5069600
same,Activity,[14],27.2%
same,Activity,[15],6.8%
same,Activity,[16],Active
same,Activity,[17],Active
